Source: ChEMBL document CHEMBL1177679, “Design and synthesis of novel benzimidazole derivatives as inhibitors of hepatitis B virus” (Bioorg Med Chem, 2010)

Legend:
[1] = Selectivity index, ratio of CC50 for human HepG2(2.2.15) cells to IC50 for Hepatitis B virus; type: functional
How it was run: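 SI calculated as CC50 (MTT, HepG2.2.15, 8 days) divided by IC50 for inhibition of cytoplasmic HBV-DNA synthesis (fluorescent PCR) in the same cells.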

[2] = Cytotoxicity against human HepG2(2.2.15) cells after 8 days by MTT assay; type: cell-based
How it was run: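 HepG2.2.15 cells in triplicate, exposed 8 days to various doses; media-only controls. MTT (5 g/L) added 4 h before end, cells lysed with 10% SDS/50% DMF pH 7.2, OD read at 570 nm 6 h later.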

Hepatitis B virus = assay: Antiviral activity against Hepatitis B virus infected in human HepG2(2.2.15) cells assessed as inhibition of viral cytoplasmic DNA synthesis after 8 days by RT-PCR analysis; type: functional, organism-based; details: HepG2 2.2.15, 192 h

With `Nc1ccn([C@@H]2CS[C@H](CO)O2)c(=O)n1` [LAMIVUDINE] the “Selectivity Index” value [1] was 31.3, the CC50 at 192 h [2] was 5000 nM and the IC50 (Hepatitis B virus) was 160 nM.
